Laboratory results as given in ChEMBL document CHEMBL2429849, “Substrate-based fragment identification for the development of selective, nonpeptidic inhibitors of striatal-enriched protein tyrosine phosphatase” (J Med Chem, 2013).

Assays:
[1] = biological target: T1, Tyrosine-protein phosphatase non-receptor type 5 (Homo sapiens, UniProt P54829); assay: Inhibition of human STEP using pNPP as substrate after 5 mins by spectrophotometric plate reader analysis
T1 sequence (P54829 whole entry): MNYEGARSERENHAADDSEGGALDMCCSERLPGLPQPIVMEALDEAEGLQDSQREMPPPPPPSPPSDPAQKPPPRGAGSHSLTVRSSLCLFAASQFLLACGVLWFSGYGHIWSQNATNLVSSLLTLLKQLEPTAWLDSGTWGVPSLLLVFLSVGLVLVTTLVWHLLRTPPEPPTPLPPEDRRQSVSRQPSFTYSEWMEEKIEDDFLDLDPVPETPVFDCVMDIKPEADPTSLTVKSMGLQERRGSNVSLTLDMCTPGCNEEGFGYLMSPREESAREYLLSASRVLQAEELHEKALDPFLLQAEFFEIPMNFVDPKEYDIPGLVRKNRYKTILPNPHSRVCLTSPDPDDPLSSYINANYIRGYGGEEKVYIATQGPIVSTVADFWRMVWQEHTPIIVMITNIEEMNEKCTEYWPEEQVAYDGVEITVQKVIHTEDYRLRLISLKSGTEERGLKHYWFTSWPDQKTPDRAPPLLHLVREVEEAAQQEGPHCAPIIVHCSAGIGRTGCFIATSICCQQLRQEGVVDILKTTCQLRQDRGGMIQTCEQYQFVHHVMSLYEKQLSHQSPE

[2] = biological target: T2, Tyrosine-protein phosphatase non-receptor type 2 (Homo sapiens, UniProt P17706); assay: Inhibition of human TC-PTP using pNPP as substrate after 5 mins by spectrophotometric plate reader analysis
T2 sequence (P17706 whole entry): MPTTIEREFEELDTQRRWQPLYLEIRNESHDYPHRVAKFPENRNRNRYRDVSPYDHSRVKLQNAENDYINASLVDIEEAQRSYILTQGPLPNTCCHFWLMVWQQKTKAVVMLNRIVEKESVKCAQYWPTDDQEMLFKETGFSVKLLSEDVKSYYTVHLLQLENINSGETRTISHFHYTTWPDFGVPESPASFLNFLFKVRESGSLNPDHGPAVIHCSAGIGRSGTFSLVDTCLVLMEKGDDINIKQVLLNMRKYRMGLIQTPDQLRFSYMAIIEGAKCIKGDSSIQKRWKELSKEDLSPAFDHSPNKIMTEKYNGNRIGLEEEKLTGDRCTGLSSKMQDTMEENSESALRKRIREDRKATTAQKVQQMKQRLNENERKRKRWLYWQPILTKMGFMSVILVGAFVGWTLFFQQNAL
Method in brief: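 Selectivity assay using the STEP Ki protocol. Enzyme was preincubated 5 min at 27 °C with two- or three-fold inhibitor serial dilutions in DMSO, in imidazole/NaCl buffer at pH 7.0 with 0.01% Triton X-100 and 5 mM DTT. Reaction started with pNPP (500 μM in assay), read continuously at 405 nm for 20 min. Ki came from nonlinear regression of substrate-velocity curves, using this enzyme's pNPP KM; at least duplicate.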

[3] = biological target: T3, Receptor-type tyrosine-protein phosphatase C (Homo sapiens, UniProt P08575); assay: Inhibition of human CD45 using pNPP as substrate after 5 mins by spectrophotometric plate reader analysis
T3 sequence (P08575 whole entry): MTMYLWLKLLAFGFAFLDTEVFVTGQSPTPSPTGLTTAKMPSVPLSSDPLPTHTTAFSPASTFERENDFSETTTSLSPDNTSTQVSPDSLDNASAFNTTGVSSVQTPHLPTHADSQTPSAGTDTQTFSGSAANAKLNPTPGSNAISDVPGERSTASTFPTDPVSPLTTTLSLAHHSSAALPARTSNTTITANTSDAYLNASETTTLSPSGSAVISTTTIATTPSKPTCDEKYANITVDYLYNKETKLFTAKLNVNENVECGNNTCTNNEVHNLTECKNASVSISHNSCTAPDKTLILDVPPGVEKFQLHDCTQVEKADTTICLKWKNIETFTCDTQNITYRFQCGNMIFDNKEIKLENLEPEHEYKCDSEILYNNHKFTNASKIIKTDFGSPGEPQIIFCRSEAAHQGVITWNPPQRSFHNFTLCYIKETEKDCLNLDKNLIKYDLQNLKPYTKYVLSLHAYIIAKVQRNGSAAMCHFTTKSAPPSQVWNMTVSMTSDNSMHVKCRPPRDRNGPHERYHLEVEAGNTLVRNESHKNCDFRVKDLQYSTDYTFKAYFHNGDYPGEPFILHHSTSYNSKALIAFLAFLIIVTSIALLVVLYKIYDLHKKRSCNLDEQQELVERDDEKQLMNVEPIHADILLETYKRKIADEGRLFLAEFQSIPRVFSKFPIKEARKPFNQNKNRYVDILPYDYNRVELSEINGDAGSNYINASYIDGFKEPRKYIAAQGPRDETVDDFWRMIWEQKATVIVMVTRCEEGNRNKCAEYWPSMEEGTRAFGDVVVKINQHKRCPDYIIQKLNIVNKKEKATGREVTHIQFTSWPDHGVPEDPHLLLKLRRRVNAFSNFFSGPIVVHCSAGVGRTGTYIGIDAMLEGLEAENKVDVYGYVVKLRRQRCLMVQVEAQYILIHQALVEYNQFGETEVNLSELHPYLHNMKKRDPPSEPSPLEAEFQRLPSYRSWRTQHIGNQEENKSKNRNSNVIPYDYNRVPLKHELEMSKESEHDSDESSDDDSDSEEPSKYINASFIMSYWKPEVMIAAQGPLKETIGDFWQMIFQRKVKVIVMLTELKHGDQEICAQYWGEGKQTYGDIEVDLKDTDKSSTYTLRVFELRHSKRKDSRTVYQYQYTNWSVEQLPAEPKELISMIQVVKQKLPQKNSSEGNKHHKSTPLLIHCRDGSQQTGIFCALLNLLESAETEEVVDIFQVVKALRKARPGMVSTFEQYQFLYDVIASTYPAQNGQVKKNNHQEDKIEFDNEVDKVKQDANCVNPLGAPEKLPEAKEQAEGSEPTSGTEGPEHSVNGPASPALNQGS
Method in brief: (§1)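 Enzyme preincubated 5 min at 27 °C with serially diluted inhibitor (from DMSO) in imidazole/NaCl buffer pH 7.0 with 0.01% Triton X-100 and 5 mM DTT. Started with pNPP (500 μM in assay) and read at 405 nm for 20 min. The pNPP KM was measured for each enzyme. Ki from nonlinear regression of substrate–velocity curves at several inhibitor levels; at least duplicate.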

[4] = biological target: Receptor-type tyrosine-protein phosphatase F (Homo sapiens, UniProt P10586); assay: Inhibition of human LAR using pNPP as substrate after 5 mins by spectrophotometric plate reader analysis; method in brief: as §1
[5] = biological target: T4, Dual specificity protein phosphatase 10 (Homo sapiens, UniProt Q9Y6W6); assay: Inhibition of human MKP5 using DiFMUP as substrate after 5 mins by spectrophotometric plate reader analysis
T4 sequence (Q9Y6W6 whole entry): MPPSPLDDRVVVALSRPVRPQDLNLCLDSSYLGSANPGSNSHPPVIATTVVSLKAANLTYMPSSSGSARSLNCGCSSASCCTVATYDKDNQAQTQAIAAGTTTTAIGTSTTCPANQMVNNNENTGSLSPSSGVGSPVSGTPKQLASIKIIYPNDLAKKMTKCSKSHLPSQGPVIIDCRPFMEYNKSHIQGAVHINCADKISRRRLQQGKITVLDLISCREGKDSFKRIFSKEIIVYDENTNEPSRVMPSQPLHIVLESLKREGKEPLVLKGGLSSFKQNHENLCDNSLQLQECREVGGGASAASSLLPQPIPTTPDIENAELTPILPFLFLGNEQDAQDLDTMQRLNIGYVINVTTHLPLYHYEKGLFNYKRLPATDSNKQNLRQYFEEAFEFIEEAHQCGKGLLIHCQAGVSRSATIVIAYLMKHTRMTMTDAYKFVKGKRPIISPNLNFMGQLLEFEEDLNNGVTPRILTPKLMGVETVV
Method in brief: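 The […] substrate was DiFMUP. Buffer was Tris-HCl pH 8.0 with Triton X-100 and 5 mM DTT. Inhibitor was preincubated with enzyme for 5 min at 27 °C before adding substrate. Ki from nonlinear regression of initial-rate substrate–velocity data at several inhibitor concentrations; at least duplicate.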

Homo sapiens [6] = species: Homo sapiens; assay: Selectivity ratio of Ki for human TC-PTP to Ki for human STEP
Method in brief: (§2)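 STEP, CD45, LAR and TC-PTP used pNPP (500 μM) in imidazole/NaCl pH 7.0 with Triton X-100, read at 405 nm for 20 min. MKP5 used DiFMUP in Tris-HCl pH 8.0. The enzyme's own pNPP KM was used in analysis; ratio of the Ki values.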

Homo sapiens [7] = species: Homo sapiens; assay: Selectivity ratio of Ki for human CD45 to Ki for human STEP; method in brief: as §2
Homo sapiens [8] = species: Homo sapiens; assay: Selectivity ratio of Ki for human LAR to Ki for human STEP; method in brief: as §2
Homo sapiens [9] = species: Homo sapiens; assay: Selectivity ratio of Ki for human MKP5 to Ki for human STEP; method in brief: as §2
[10] = substrate: CC(C)(C)CC(C)(C)c1ccc(OP(=O)(O)O)cc1; assay: (§3) Activity at human STEP measured for 20 mins by spectrophotometric plate reader analysis
Method in brief: (§4)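 Substrate KM by coupled assay: STEP 100 nM with MESG 400 μM, PNP 1 U/mL, 5 mM DTT in imidazole/NaCl buffer with Triton X-100, pH 7.0; preincubated 3 min at 27 °C, then started with substrate (about 0–3.00 mM in assay, from DMSO). Followed 20 min at 360 nm, 27 °C; KM from Michaelis–Menten fit of initial rates.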

[11] = substrate: CC(Cc1ccccc1)c1ccc(OP(=O)(O)O)cc1; assay: as §3; method in brief: as §4
[12] = substrate: COC(=O)[C@H](Cc1ccc(OP(=O)(O)O)cc1)NC(C)=O; assay: as §3; method in brief: as §4
[13] = substrate: O=C(Cc1ccc(OP(=O)(O)O)cc1)Nc1ccccc1; assay: as §3; method in brief: as §4
[14] = substrate: O=C(Oc1cccc(OP(=O)(O)O)c1)c1ccccc1; assay: as §3; method in brief: as §4
[15] = substrate: O=P(O)(O)Oc1ccc(-c2ccccc2)cc1; assay: as §3; method in brief: as §4
[16] = substrate: O=P(O)(O)Oc1cccc(-c2ccccc2)c1; assay: as §3; method in brief: as §4
[17] = substrate: O=P(O)(O)Oc1cccc(Nc2ccccc2)c1; assay: as §3; method in brief: as §4
[18] = substrate: O=P(O)(O)Oc1ccccc1; assay: as §3; method in brief: as §4
[19] = substrate: O=[N+]([O-])c1ccc(OP(=O)(O)O)cc1; assay: as §3; method in brief: as §4

Sequence of Receptor-type tyrosine-protein phosphatase F (P10586 whole entry): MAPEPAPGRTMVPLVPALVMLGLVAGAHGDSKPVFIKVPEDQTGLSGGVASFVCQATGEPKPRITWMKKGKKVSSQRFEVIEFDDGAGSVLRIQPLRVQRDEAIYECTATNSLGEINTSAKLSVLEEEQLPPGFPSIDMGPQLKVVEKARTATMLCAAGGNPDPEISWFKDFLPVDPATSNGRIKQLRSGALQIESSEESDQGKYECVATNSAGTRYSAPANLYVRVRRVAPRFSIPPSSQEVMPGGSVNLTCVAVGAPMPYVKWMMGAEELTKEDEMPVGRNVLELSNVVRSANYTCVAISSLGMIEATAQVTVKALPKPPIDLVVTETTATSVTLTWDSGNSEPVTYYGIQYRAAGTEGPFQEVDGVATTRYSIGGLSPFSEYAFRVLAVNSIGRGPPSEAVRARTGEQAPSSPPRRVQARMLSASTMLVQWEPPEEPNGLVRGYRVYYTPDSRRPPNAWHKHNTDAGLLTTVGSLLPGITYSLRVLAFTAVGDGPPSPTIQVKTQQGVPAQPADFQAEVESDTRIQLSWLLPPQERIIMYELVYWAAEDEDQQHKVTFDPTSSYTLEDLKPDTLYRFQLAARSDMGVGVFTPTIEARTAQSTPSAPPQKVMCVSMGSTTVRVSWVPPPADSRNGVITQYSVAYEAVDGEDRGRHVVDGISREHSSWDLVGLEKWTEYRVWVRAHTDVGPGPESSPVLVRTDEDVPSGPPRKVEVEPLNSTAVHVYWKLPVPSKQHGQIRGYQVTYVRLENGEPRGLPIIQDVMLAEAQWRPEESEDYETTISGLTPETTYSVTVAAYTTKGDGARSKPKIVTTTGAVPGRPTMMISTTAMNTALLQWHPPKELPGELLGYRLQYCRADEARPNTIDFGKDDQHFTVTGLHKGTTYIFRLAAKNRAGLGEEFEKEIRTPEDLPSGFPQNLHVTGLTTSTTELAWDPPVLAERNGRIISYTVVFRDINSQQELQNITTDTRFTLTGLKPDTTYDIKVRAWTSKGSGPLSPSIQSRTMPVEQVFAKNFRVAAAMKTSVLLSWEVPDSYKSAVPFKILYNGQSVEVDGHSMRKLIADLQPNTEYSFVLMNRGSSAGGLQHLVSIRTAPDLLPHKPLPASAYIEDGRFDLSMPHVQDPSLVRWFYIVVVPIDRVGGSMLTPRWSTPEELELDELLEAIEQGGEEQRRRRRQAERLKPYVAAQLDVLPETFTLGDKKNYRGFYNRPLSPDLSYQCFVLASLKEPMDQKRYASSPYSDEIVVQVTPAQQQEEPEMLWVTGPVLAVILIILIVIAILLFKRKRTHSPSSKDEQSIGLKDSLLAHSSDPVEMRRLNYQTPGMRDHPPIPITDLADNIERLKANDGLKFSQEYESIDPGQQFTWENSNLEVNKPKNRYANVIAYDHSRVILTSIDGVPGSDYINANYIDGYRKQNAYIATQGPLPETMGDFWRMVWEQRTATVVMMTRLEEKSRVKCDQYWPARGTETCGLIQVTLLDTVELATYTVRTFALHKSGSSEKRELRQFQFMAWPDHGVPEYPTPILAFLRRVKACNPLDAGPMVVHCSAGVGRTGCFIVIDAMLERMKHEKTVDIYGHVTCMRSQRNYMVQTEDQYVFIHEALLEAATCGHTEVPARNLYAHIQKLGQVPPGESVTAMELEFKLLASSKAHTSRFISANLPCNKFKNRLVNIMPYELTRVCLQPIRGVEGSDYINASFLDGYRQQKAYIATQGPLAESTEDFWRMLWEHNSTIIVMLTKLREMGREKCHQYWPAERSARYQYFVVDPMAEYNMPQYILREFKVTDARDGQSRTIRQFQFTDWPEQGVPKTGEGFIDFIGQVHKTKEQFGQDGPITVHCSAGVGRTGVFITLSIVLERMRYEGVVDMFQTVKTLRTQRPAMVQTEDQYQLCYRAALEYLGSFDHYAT

O=P(O)(O)[C@@H](O)c1ccc(-c2cccc([C@H](O)c3ccc(Cl)c(Cl)c3)c2)cc1
Ki [1]: 93 µM

O=P(O)(O)C(F)(F)c1ccc(-c2cccc(Nc3ccccc3)c2)cc1
Ki [1]: 112 µM

CS(=O)(=O)Nc1ccccc1-c1ccc(C(F)(F)P(=O)(O)O)cc1
Ki [1]: 673 µM

O=P(O)(O)[C@@H](O)c1ccc(-c2cccc([C@@H](O)c3ccc(Cl)c(Cl)c3)c2)cc1
Ki [1]: 88 µM

CS(=O)(=O)Nc1cccc(-c2ccc(C(F)(F)P(=O)(O)O)cc2)c1
Ki [1]: 113 µM

O=P(O)(O)C(F)(F)c1cccc(-c2cccc(C3CCCCC3)c2O)c1
Ki [2]: 71 µM | Ki [1]: 20 µM | Ki [3]: > 500 µM | Ki [4]: > 900 µM | Ki [5]: 150 µM | Ratio Ki (Homo sapiens [6]): 3.6 | Ratio Ki (Homo sapiens [7]): > 25 | Ratio Ki (Homo sapiens [8]): > 45 | Ratio Ki (Homo sapiens [9]): 7.5

O=P(O)(O)C(F)(F)c1ccc(-c2ccccc2)cc1
Ki [1]: 120 µM

O=P(O)(O)C(F)(F)c1cccc(-c2ccccc2)c1
Ki [1]: 337 µM

B1: Tyrosine-protein phosphatase non-receptor type 5 (Homo sapiens), P54829 (protein)
chain: T1 sequence (P54829 whole entry)
Km [10]: 260 µM | Km [11]: 128 µM | Km [12]: 378 µM | Km [13]: 133 µM | Km [14]: 327 µM | Km [15]: 169 µM | Km [16]: 277 µM | Km [17]: 650 µM | Km [18]: 2730 µM | Km [19]: 745 µM
